Assay results published in ChEMBL document CHEMBL1944570, “Discovery of 4''-ether linked azithromycin-quinolone hybrid series: influence of the central linker on the antibacterial activity” (ACS Med Chem Lett, 2011).
≈ marks a conversion by molar mass, not a printed value.

Experiments:
[1] = test system: Staphylococcus aureus; assay: Antibacterial activity against ciprofloxacin-resistant Staphylococcus aureus by agar microdilution method; assay type: functional
Outline: (§1)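 MIC by agar microdilution following NCCLS standards; strains drawn from the PLIVA Research Institute culture collection. MIC reported in μg/mL.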

[2] = test system: Staphylococcus aureus; assay: Antibacterial activity against erythromycin-susceptible Staphylococcus aureus by agar microdilution method; assay type: functional
Outline: (§2)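 Agar microdilution MIC per NCCLS standards against strains from the Pliva Research Institute culture collection; values in µg/mL. Panel included erythromycin-susceptible strains and strains with inducible or constitutive MLS resistance.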

[3] = test system: Staphylococcus aureus; assay: Antibacterial activity against Staphylococcus aureus with inducible resistance to MLS by agar microdilution method; assay type: functional; outline: as §1
[4] = test system: Staphylococcus aureus; assay: Antibacterial activity against constitutive MLS resistant Staphylococcus aureus by agar microdilution method; assay type: functional; outline: as §1
[5] = test system: Staphylococcus aureus; assay: Antibacterial activity against efflux mediated macrolide resistant Staphylococcus aureus by agar microdilution method; assay type: functional; outline: as §1
[6] = test system: Streptococcus pneumoniae; assay: Antibacterial activity against erythromycin-susceptible Streptococcus pneumoniae by agar microdilution method; assay type: functional; outline: as §1
[7] = test system: Streptococcus pneumoniae; assay: Antibacterial activity against constitutive MLS resistant Streptococcus pneumoniae by agar microdilution method; assay type: functional; outline: as §1
[8] = test system: Streptococcus pneumoniae; assay: Antibacterial activity against efflux mediated macrolide resistant Streptococcus pneumoniae by agar microdilution method; assay type: functional; outline: as §1
[9] = test system: Streptococcus pyogenes; assay: Antibacterial activity against erythromycin-susceptible Streptococcus pyogenes by agar microdilution method; assay type: functional; outline: as §1
[10] = test system: Streptococcus pyogenes; assay: Antibacterial activity against Streptococcus pyogenes with inducible resistance to MLS by agar microdilution method; assay type: functional; outline: as §1
[11] = test system: Streptococcus pyogenes; assay: Antibacterial activity against constitutive MLS resistant Streptococcus pyogenes by agar microdilution method; assay type: functional; outline: as §1
[12] = test system: Streptococcus pyogenes; assay: Antibacterial activity against efflux mediated macrolide resistant Streptococcus pyogenes by agar microdilution method; assay type: functional; outline: as §1
[13] = test system: Haemophilus influenzae; assay: Antibacterial activity against Haemophilus influenzae B0529 by agar microdilution method; assay type: functional; outline: as §2
[14] = test system: Moraxella catarrhalis; assay: Antibacterial activity against Moraxella catarrhalis by agar microdilution method; assay type: functional; outline: as §2
[15] = Inhibition of protein synthesis using Escherichia coli S30 extracts preincubated for 10 mins measured after 50 mins by luciferase reporter gene assay; assay type: functional
[16] = Inhibition of Escherichia coli DNA gyrase-mediated supercoiling of relaxed pBR322 DNA
[17] = Inhibition of Escherichia coli topoisomerase 4-mediated relaxation of supercoiled pBR322 DNA

Compound	MIC [1] [µg/mL]	MIC [2] [µg/mL]	MIC [3] [µg/mL]	MIC [4] [µg/mL]	MIC [5] [µg/mL]	MIC [6] [µg/mL]	MIC [7] [µg/mL]	MIC [8] [µg/mL]	MIC [9] [µg/mL]	MIC [10] [µg/mL]	MIC [11] [µg/mL]	MIC [12] [µg/mL]	MIC [13] [µg/mL]	MIC [14] [µg/mL]	IC50 [15] [µM]	IC50 [16] [µM]	IC50 [17] [µM]
CC[C@H]1OC(=O)[C@H](C)[C@@H](O[C@H]2C[C@@](C)(OC)[C@@H](OCCNCCNc3cc4c(cc3F)c(=O)c(C(=O)O)cn4C3CC3)[C@H](C)O2)[C@H](C)[C@@H](O[C@@H]2O[C@H](C)C[C@H](N(C)C)[C@H]2O)[C@](C)(O)C[C@@H](C)CN(C)[C@H](C)[C@H]2OC(=O)O[C@@]21C	≥ 64	4 (≈ 3.62 µM)	64 (≈ 57.8 µM)	> 64	4 (≈ 3.62 µM)	≤ 0.125	64 (≈ 57.8 µM)	0.25 (≈ 0.226 µM)	≤ 0.125	0.25 (≈ 0.226 µM)	8 (≈ 7.23 µM)	4 (≈ 3.62 µM)	4 (≈ 3.62 µM)	0.5 (≈ 0.452 µM)	–	–	–
CC[C@H]1OC(=O)[C@H](C)[C@@H](O[C@H]2C[C@@](C)(OC)[C@@H](OCCNCCOCCNc3cc4c(=O)c(C(=O)O)cn(C5CC5)c4cc3Cl)[C@H](C)O2)[C@H](C)[C@@H](O[C@@H]2O[C@H](C)C[C@H](N(C)C)[C@H]2O)[C@](C)(O)C[C@@H](C)CN(C)[C@H](C)[C@H]2OC(=O)O[C@@]21C	32 (≈ 27.4 µM)	≤ 0.125	0.25 (≈ 0.214 µM)	32 (≈ 27.4 µM)	0.25 (≈ 0.214 µM)	≤ 0.125	–	–	≤ 0.125	–	0.5 (≈ 0.429 µM)	–	0.5 (≈ 0.429 µM)	≤ 0.125	0.28	70	60
CC[C@H]1OC(=O)[C@H](C)[C@@H](O[C@H]2C[C@@](C)(OC)[C@@H](OCCNCCNc3cc4c(=O)c(C(=O)O)cn(C5CC5)c4cc3Cl)[C@H](C)O2)[C@H](C)[C@@H](O[C@@H]2O[C@H](C)C[C@H](N(C)C)[C@H]2O)[C@](C)(O)C[C@@H](C)CN(C)[C@H](C)[C@@H](O)[C@]1(C)O	≥ 64	4 (≈ 3.65 µM)	64 (≈ 58.4 µM)	> 64	8 (≈ 7.29 µM)	≤ 0.125	64 (≈ 58.4 µM)	0.25 (≈ 0.228 µM)	≤ 0.125	1 (≈ 0.912 µM)	16 (≈ 14.6 µM)	8 (≈ 7.29 µM)	2 (≈ 1.82 µM)	0.5 (≈ 0.456 µM)	–	–	–
CC[C@H]1OC(=O)[C@H](C)[C@@H](O[C@H]2C[C@@](C)(OC)[C@@H](OCCNCCOCCNc3cc4c(=O)c(C(=O)O)cn(C5CC5)c4cc3Cl)[C@H](C)O2)[C@H](C)[C@@H](O[C@@H]2O[C@H](C)C[C@H](N(C)C)[C@H]2O)[C@](C)(O)C[C@@H](C)CN(C)[C@H](C)[C@@H](O)[C@]1(C)O	≥ 64	≤ 0.125	0.25 (≈ 0.219 µM)	64 (≈ 56.1 µM)	0.5 (≈ 0.438 µM)	≤ 0.125	0.25 (≈ 0.219 µM)	–	≤ 0.125	–	1 (≈ 0.877 µM)	0.125 (≈ 0.11 µM)	0.5 (≈ 0.438 µM)	0.125 (≈ 0.11 µM)	0.35	60	50
CC[C@H]1OC(=O)[C@H](C)[C@@H](O[C@H]2C[C@@](C)(OC)[C@@H](OCCCC(=O)NCCNc3cc4c(=O)c(C(=O)O)cn(C5CC5)c4cc3Cl)[C@H](C)O2)[C@H](C)[C@@H](O[C@@H]2O[C@H](C)C[C@H](N(C)C)[C@H]2O)[C@](C)(O)C[C@@H](C)CN(C)[C@H](C)[C@@H](O)[C@]1(C)O	≥ 64	4 (≈ 3.51 µM)	32 (≈ 28.1 µM)	64 (≈ 56.2 µM)	4 (≈ 3.51 µM)	0.5 (≈ 0.439 µM)	0.5 (≈ 0.439 µM)	≤ 0.125	≤ 0.125	0.25 (≈ 0.22 µM)	2 (≈ 1.76 µM)	2 (≈ 1.76 µM)	8 (≈ 7.02 µM)	4 (≈ 3.51 µM)	–	–	–
CC[C@H]1OC(=O)[C@H](C)[C@@H](O[C@H]2C[C@@](C)(OC)[C@@H](OCCCC(=O)NCCNc3cc4c(cc3F)c(=O)c(C(=O)O)cn4C3CC3)[C@H](C)O2)[C@H](C)[C@@H](O[C@@H]2O[C@H](C)C[C@H](N(C)C)[C@H]2O)[C@](C)(O)C[C@@H](C)CN(C)[C@H](C)[C@@H](O)[C@]1(C)O	≥ 64	8 (≈ 7.13 µM)	8 (≈ 7.13 µM)	64 (≈ 57 µM)	16 (≈ 14.3 µM)	1 (≈ 0.891 µM)	1 (≈ 0.891 µM)	4 (≈ 3.56 µM)	1 (≈ 0.891 µM)	1 (≈ 0.891 µM)	16 (≈ 14.3 µM)	16 (≈ 14.3 µM)	8 (≈ 7.13 µM)	2 (≈ 1.78 µM)	–	–	–
CC[C@H]1OC(=O)[C@H](C)[C@@H](O[C@H]2C[C@@](C)(OC)[C@@H](OCCCC(=O)NCCOCCNc3cc4c(cc3F)c(=O)c(C(=O)O)cn4C3CC3)[C@H](C)O2)[C@H](C)[C@@H](O[C@@H]2O[C@H](C)C[C@H](N(C)C)[C@H]2O)[C@](C)(O)C[C@@H](C)CN(C)[C@H](C)[C@@H](O)[C@]1(C)O	≥ 64	16 (≈ 13.7 µM)	64 (≈ 54.9 µM)	64 (≈ 54.9 µM)	32 (≈ 27.4 µM)	0.5 (≈ 0.429 µM)	8 (≈ 6.86 µM)	0.25 (≈ 0.214 µM)	0.25 (≈ 0.214 µM)	0.25 (≈ 0.214 µM)	4 (≈ 3.43 µM)	2 (≈ 1.71 µM)	16 (≈ 13.7 µM)	8 (≈ 6.86 µM)	–	–	–
CC[C@H]1OC(=O)[C@H](C)[C@@H](O[C@H]2C[C@@](C)(OC)[C@@H](OCCCC(=O)NCCOCCOCCNc3cc4c(=O)c(C(=O)O)cn(C5CC5)c4cc3Cl)[C@H](C)O2)[C@H](C)[C@@H](O[C@@H]2O[C@H](C)C[C@H](N(C)C)[C@H]2O)[C@](C)(O)C[C@@H](C)CN(C)[C@H](C)[C@@H](O)[C@]1(C)O	≥ 64	16 (≈ 13 µM)	64 (≈ 52.2 µM)	64 (≈ 52.2 µM)	8 (≈ 6.52 µM)	≤ 0.125	64 (≈ 52.2 µM)	0.25 (≈ 0.204 µM)	0.25 (≈ 0.204 µM)	0.5 (≈ 0.408 µM)	4 (≈ 3.26 µM)	1 (≈ 0.815 µM)	8 (≈ 6.52 µM)	2 (≈ 1.63 µM)	–	–	–
CC[C@H]1OC(=O)[C@H](C)[C@@H](O[C@H]2C[C@@](C)(OC)[C@@H](O)[C@H](C)O2)[C@H](C)[C@@H](O[C@@H]2O[C@H](C)C[C@H](N(C)C)[C@H]2O)[C@](C)(O)C[C@@H](C)CN(C)[C@H](C)[C@@H](O)[C@]1(C)O [AZITHROMYCIN]	≥ 64	1 (≈ 1.34 µM)	> 64	> 64	> 64	≤ 0.125	> 64	4 (≈ 5.34 µM)	≤ 0.125	8 (≈ 10.7 µM)	> 64	1 (≈ 1.34 µM)	1 (≈ 1.34 µM)	0.25 (≈ 0.334 µM)	–	–	–
O=C(O)c1cn(C2CC2)c2cc(N3CCNCC3)c(F)cc2c1=O [CIPROFLOXACIN]	≥ 64	–	≤ 0.125	–	≤ 0.125	≤ 0.125	0.25 (≈ 0.754 µM)	0.25 (≈ 0.754 µM)	2 (≈ 6.04 µM)	0.25 (≈ 0.754 µM)	0.5 (≈ 1.51 µM)	≤ 0.125	≤ 0.125	0.125 (≈ 0.377 µM)	> 50	0.8	3
CC[C@H]1OC(=O)[C@H](C)C(=O)[C@H](C)[C@@H](O[C@@H]2O[C@H](C)C[C@H](N(C)C)[C@H]2O)[C@](C)(OC)C[C@@H](C)C(=O)[C@H](C)[C@H]2N(CCCCn3cnc(-c4cccnc4)c3)C(=O)O[C@]12C [TELITHROMYCIN]	≥ 64	≤ 0.125	0.5 (≈ 0.616 µM)	> 64	0.25 (≈ 0.308 µM)	≤ 0.125	–	0.5 (≈ 0.616 µM)	≤ 0.125	–	4 (≈ 4.93 µM)	0.25 (≈ 0.308 µM)	1 (≈ 1.23 µM)	≤ 0.125	0.23	> 50	> 50
